Where a SMILES comes first, the peptide text is derived from it. [ ]: non-standard residue; d: D form. ξ: configuration not given here. ξBip = NC(Cc1ccc(-c2ccccc2)cc1)C(=O)O; ξDip = NC(C(=O)O)C(c1ccccc1)c1ccccc1
Assays:
Ramos = experiment: Cytotoxicity against human Ramos cells assessed as inhibition of cell proliferation incubated for 4 hrs by MTS assay; format: functional, cell-based
How it was run: (§1)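 Cells grown in RPMI-1640 with 2 mM L-glutamine and 10% FBS, plated, then held 24 h at 37 °C. Adherent lines washed once in FBS-free medium. Cells exposed 4 h at 37 °C, 5% CO2 in FBS-free medium to 10 concentrations (1/4 steps, 400 μM top). 1% Triton X-100 served as positive control. MTS/PMS added for 2 h, then OD 490 nm read. IC50 from semilog curves; three independent experiments, quadruplicate wells.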

[1] = Cytotoxicity against human MINO cells assessed as inhibition of cell proliferation incubated for 4 hrs by MTS assay; format: functional, cell-based; how it was run: as §1
KARPAS-299 = experiment: Cytotoxicity against human KARPAS-299 cells assessed as inhibition of cell proliferation incubated for 4 hrs by MTS assay; format: functional, cell-based; conditions: KARPAS-299, 4 h; how it was run: as §1
CCRF-CEM = experiment: Cytotoxicity against human CCRF-CEM cells assessed as inhibition of cell proliferation incubated for 4 hrs by MTS assay; format: functional, cell-based; how it was run: as §1
A20 = experiment: Cytotoxicity against mouse A20 lymphoma cells assessed as inhibition of cell proliferation incubated for 4 hrs by MTT assay; format: functional, cell-based; conditions: A20, 4 h
How it was run: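 Murine A20 cells cultured in RPMI-1640 with 2 mM L-glutamine, 1.5 g/L sodium bicarbonate, 4.5 g/L glucose, 10 mM HEPES, 1.0 mM sodium pyruvate, 0.05 mM 2-mercaptoethanol and 10% FBS, without antibiotics, at 37 °C, 5% CO2. IC50 from three or more independent measurements, given as mean ± SD.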

HL60/ADR = experiment: Cytotoxicity against human HL60/ADR cells assessed as inhibition of cell proliferation incubated for 4 hrs by MTS assay; format: functional, cell-based; how it was run: as §1
MCF7 = experiment: Cytotoxicity against human MCF7 cells assessed as inhibition of cell proliferation incubated for 4 hrs by MTS assay; format: functional, cell-based; conditions: MCF7, 4 h; how it was run: as §1
IGROV-1 = experiment: Cytotoxicity against human IGROV-1 cells assessed as inhibition of cell proliferation incubated for 4 hrs by MTS assay; format: functional, cell-based; conditions: IGROV-1, 4 h; how it was run: as §1
[2] = Cytotoxicity against human IGROV(CDDP) cells assessed as inhibition of cell proliferation incubated for 4 hrs by MTS assay; format: functional, cell-based; how it was run: as §1
K562 [3] = experiment: Cytotoxicity against human K562 cells assessed as inhibition of cell proliferation incubated for 4 hrs by MTS assay; format: functional, cell-based; conditions: K562, 4 h; how it was run: as §1
K562 [4] = experiment: Cytotoxicity in imatinib resistant human K562 cells assessed as inhibition of cell proliferation incubated for 4 hrs by MTS assay; format: functional, cell-based; conditions: K562, 4 h
How it was run: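 Oncodesign panel MTS/PMS assay. Cells in RPMI-1640 + 10% FBS. After 24 h pre-plating, adherent lines washed in FBS-free medium. Cells exposed 4 h at 37 °C in FBS-free medium to 10 concentrations, 1/4 dilutions from 400 μM top. Triton X-100 (1% final) positive control. MTS/PMS added, 2 h, OD 490 nm. IC50 from semilog curves. Three independent experiments, quadruplicate wells.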

Daudi = experiment: Cytotoxicity against human Daudi cells assessed as inhibition of cell proliferation incubated for 4 hrs by MTS assay; format: functional, cell-based; how it was run: as §1
Toledo = experiment: Cytotoxicity against human Toledo cells assessed as inhibition of cell proliferation incubated for 4 hrs by MTS assay; format: functional, cell-based; how it was run: as §1
U-937 = experiment: Cytotoxicity against human U-937 cells assessed as inhibition of cell proliferation incubated for 4 hrs by MTS assay; format: functional, cell-based; conditions: U-937, 4 h; how it was run: as §1
CEM-VLB = experiment: Cytotoxicity against human CCRF-CEM/VLB cells assessed as inhibition of cell proliferation incubated for 4 hrs by MTS assay; format: functional, cell-based; how it was run: as §1
RPMI-8226 = experiment: Cytotoxicity against human RPMI-8226 cells assessed as inhibition of cell proliferation incubated for 4 hrs by MTS assay; format: functional, cell-based; conditions: RPMI-8226, 4 h; how it was run: as §1
SH-SY5Y = experiment: Cytotoxicity against human SH-SY5Y cells assessed as inhibition of cell proliferation incubated for 4 hrs by MTS assay; format: functional, cell-based; how it was run: as §1
SK-N-AS = experiment: Cytotoxicity against human SK-N-AS cells assessed as inhibition of cell proliferation incubated for 4 hrs by MTS assay; format: functional, cell-based; how it was run: as §1
MDA-MB-231 = experiment: Cytotoxicity against human MDA-MB-231 cells assessed as inhibition of cell proliferation incubated for 4 hrs by MTS assay; format: functional, cell-based; conditions: MDA-MB-231, 4 h; how it was run: as §1
MDA-MB-435S = experiment: Cytotoxicity against human MDA-MB-435S cells assessed as inhibition of cell proliferation incubated for 4 hrs by MTS assay; format: functional, cell-based; how it was run: as §1
HCT-15 = experiment: Cytotoxicity against human HCT-15 cells assessed as inhibition of cell proliferation incubated for 4 hrs by MTS assay; format: functional, cell-based; conditions: HCT-15, 4 h; how it was run: as §1
[5] = Cytotoxicity against human HUVEC-C cells assessed as inhibition of cell proliferation incubated for 4 hrs by MTS assay; format: toxicity, cell-based; how it was run: as §1
786-0 = experiment: Cytotoxicity against human 786-0 cells assessed as inhibition of cell proliferation incubated for 4 hrs by MTS assay; format: functional, cell-based; conditions: 786-0, 4 h; how it was run: as §1
HepG2 = experiment: Cytotoxicity against human HepG2 cells assessed as inhibition of cell proliferation incubated for 4 hrs by MTS assay; format: functional, cell-based; conditions: HepG2, 4 h; how it was run: as §1
SK-HEP1 = experiment: Cytotoxicity against human SK-HEP1 cells assessed as inhibition of cell proliferation incubated for 4 hrs by MTS assay; format: functional, cell-based; conditions: SK-HEP1, 4 h; how it was run: as §1
A549 = experiment: Cytotoxicity against human A549 cells assessed as inhibition of cell proliferation incubated for 4 hrs by MTS assay; format: functional, cell-based; conditions: A549, 4 h; how it was run: as §1
Calu-6 = experiment: Cytotoxicity against human Calu-6 cells assessed as inhibition of cell proliferation incubated for 4 hrs by MTS assay; format: functional, cell-based; conditions: Calu-6, 4 h; how it was run: as §1
[6] = Cytotoxicity against human MRC5 cells assessed as inhibition of cell proliferation incubated for 4 hrs by MTS assay; format: toxicity, cell-based; how it was run: as §1
NCI-H460 = experiment: Cytotoxicity against human NCI-H460 cells assessed as inhibition of cell proliferation incubated for 4 hrs by MTS assay; format: functional, cell-based; conditions: NCI-H460, 4 h; how it was run: as §1
BXPC-3 = experiment: Cytotoxicity against human BXPC-3 cells assessed as inhibition of cell proliferation incubated for 4 hrs by MTS assay; format: functional, cell-based; conditions: BXPC-3, 4 h; how it was run: as §1
PANC-1 = experiment: Cytotoxicity against human PANC-1 cells assessed as inhibition of cell proliferation incubated for 4 hrs by MTS assay; format: functional, cell-based; conditions: PANC-1, 4 h; how it was run: as §1
DU-145 = experiment: Cytotoxicity against human DU-145 cells assessed as inhibition of cell proliferation incubated for 4 hrs by MTS assay; format: functional, cell-based; conditions: DU-145, 4 h; how it was run: as §1
A-431 = experiment: Cytotoxicity against human A-431 cells assessed as inhibition of cell proliferation incubated for 4 hrs by MTS assay; format: functional, cell-based; conditions: A-431, 4 h; how it was run: as §1
Malme-3M = experiment: Cytotoxicity against human Malme-3M cells assessed as inhibition of cell proliferation incubated for 4 hrs by MTS assay; format: functional, cell-based; how it was run: as §1
SK-MEL-2 = experiment: Cytotoxicity against human SK-MEL-2 cells assessed as inhibition of cell proliferation incubated for 4 hrs by MTS assay; format: functional, cell-based; conditions: SK-MEL-2, 4 h; how it was run: as §1
[7] = Cytotoxicity against human Hs 445 cells assessed as inhibition of cell proliferation incubated for 4 hrs by MTS assay; format: functional, cell-based; conditions: Hs 445, 4 h; how it was run: as §1
[8] = Cytotoxicity against human U-87 MG cells assessed as inhibition of cell proliferation incubated for 4 hrs by MTS assay; format: functional, cell-based, U-87MG ATCC; how it was run: as §1

Row | SMILES | IC50 (Ramos) [nM] | IC50 [1] [µM] | IC50 (KARPAS-299) [µM] | IC50 (CCRF-CEM) [µM] | IC50 (A20) [µM] | IC50 (HL60/ADR) [µM] | IC50 (MCF7) [µM] | IC50 (IGROV-1) [µM] | IC50 [2] [µM] | IC50 (K562 [3]) [µM] | IC50 (K562 [4]) [µM] | IC50 (Daudi) [µM] | IC50 (Toledo) [µM] | IC50 (U-937) [µM] | IC50 (CEM-VLB) [µM] | IC50 (RPMI-8226) [µM] | IC50 (SH-SY5Y) [µM] | IC50 (SK-N-AS) [µM] | IC50 (MDA-MB-231) [µM] | IC50 (MDA-MB-435S) [µM] | also measured
1 | NCCCC[C@H](NC(=O)[C@H](Cc1c[nH]c2ccccc12)NC(=O)[C@H](Cc1c[nH]c2ccccc12)NC(=O)[C@H](CCCCN)NC(=O)[C@H](CCCCN)NC(=O)[C@H](Cc1c[nH]c2ccccc12)NC(=O)C(Cc1ccc(-c2ccccc2)cc1)NC(=O)[C@H](CCCCN)NC(=O)[C@@H](N)CCCCN)C(N)=O (some centres undefined) (H-KK[ξBip]WKKWWK-NH2) | 3200 | 8.4 | 10 | 7.6 | 13 | 7 | 6.8 | 13.4 | 6.6 | 7.2 | 7.9 | 6.6 | 5.2 | 3.8 | 5.7 | 4 | 7.8 | 6.1 | 10.8 | 11.4 | IC50 (HCT-15): 13.9 µM; IC50 at 4 h [5]: 37.9 µM; IC50 (786-0): 16.8 µM; IC50 (HepG2): 14.8 µM; IC50 (SK-HEP1): 12.6 µM; IC50 (A549): 10.3 µM; IC50 (Calu-6): 6.1 µM; IC50 at 4 h [6]: 30.9 µM; IC50 (NCI-H460): 11.2 µM; IC50 (BXPC-3): 8.9 µM; IC50 (PANC-1): 10.8 µM; IC50 (DU-145): 8.8 µM; IC50 (A-431): 7.2 µM; IC50 (Malme-3M): 8.9 µM; IC50 (SK-MEL-2): 13.4 µM; IC50 [7]: 4.2 µM; IC50 [8]: 18.5 µM
2 | N=C(N)NCCC[C@H](NC(=O)[C@H](Cc1c[nH]c2ccccc12)NC(=O)[C@H](Cc1c[nH]c2ccccc12)NC(=O)[C@H](CCCNC(=N)N)NC(=O)[C@H](CCCNC(=N)N)NC(=O)C(NC(=O)[C@H](Cc1c[nH]c2ccccc12)NC(=O)[C@H](CCCNC(=N)N)NC(=O)[C@@H](N)CCCNC(=N)N)C(c1ccccc1)c1ccccc1)C(N)=O (some centres undefined) (H-RRW[ξDip]RRWWR-NH2) | 2800 | 5.2 | 8.2 | 5.6 | 6.7 | 6 | 5.5 | 11.1 | 5.5 | 7 | 7.7 | 4.7 | 3 | 2.6 | 3.6 | 4.1 | 5.4 | 6.9 | 7.6 | 8 | IC50 (HCT-15): 7.5 µM; IC50 at 4 h [5]: 19.4 µM; IC50 (786-0): 7.5 µM; IC50 (HepG2): 16.6 µM; IC50 (SK-HEP1): 6.3 µM; IC50 (A549): 7.3 µM; IC50 (Calu-6): 5.8 µM; IC50 at 4 h [6]: 14.6 µM; IC50 (NCI-H460): 9.3 µM; IC50 (BXPC-3): 6.2 µM; IC50 (PANC-1): 12.5 µM; IC50 (DU-145): 6.8 µM; IC50 (A-431): 5.5 µM; IC50 (Malme-3M): 10.4 µM; IC50 (SK-MEL-2): 10.6 µM; IC50 [7]: 2.2 µM; IC50 [8]: 13.1 µM

Source: ChEMBL document CHEMBL5257020, “Discovery of a 9-mer Cationic Peptide (LTX-315) as a Potential First in Class Oncolytic Peptide” (J Med Chem, 2016)
